As usually defined, the IC50 is the concentration needed to halve the response being measured.

For 13 molecules, Activity and IC50 results are on record in ChEMBL document CHEMBL3232819, “Synthesis and biological evaluation of new pyrazolone-pyridazine conjugates as anti-inflammatory and analgesic agents” (Bioorg Med Chem, 2014).

For assay [1], the system named is Mus musculus. As to the kind of experiment: Antiinflammatory activity in Swiss Albino mouse assessed as inhibition of carrageenan-induced paw edema at 25 mg/kg, po administered 30 mins before carrageenan challenge relative to vehicle-treated control. The arrangement: scale not given: the % may be the effect or the level left. The format is functional. The method in brief:
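Male Swiss albino mice, 25–32 g, six per group, given drug in 1% CMC orally 30 min before subplantar right hind paw injection of carrageenan (1% w/v in 0.9% saline, 0.05 mL/mouse). […] Mean ± SEM, one-way ANOVA/Bonferroni.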
On the technique in general: Carrageenan injected into the paw causes an acute inflammation.

Assay [2] concerns Mus musculus. As to the kind of experiment: Antiinflammatory activity in Swiss Albino mouse assessed as inhibition of carrageenan-induced TNFalpha production in serum at 25 mg/kg, po administered 30 mins before carrageenan challenge after 30 mins by ELISA (reference value: 15.48 +/- 0.31 ng/ml). The format is functional.
Assay [3] concerns Mus musculus. As to the kind of experiment: Analgesic activity in Swiss Albino mouse assessed as inhibition of acetic acid-induced writhing at 25 mg/kg, po administered 30 mins before to acetic acid challenge measured for 15 mins relative to vehicle-treated control. It counts as functional. On the set-up: scale not given: the % may be the effect or the level left. In short, it runs like this: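 Male Swiss albino mice, 25–32 g, n=6/group, dosed by oral gavage (5 mL/kg) in 1% CMC; vehicle controls. Mice habituated 30 min in test cage. Writhing induced by 0.1 mL 1% acetic acid ip at 30 min post-dose. Abdominal contractions counted for 15 min from the 5th min after injection. % protection = (n−n0)/n × 100 using group mean writhes. Mean ± SEM, one-way ANOVA/Bonferroni.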
For orientation: An intraperitoneal irritant provokes the stretching counted in writhing tests.

Assay [4] relates to Mus musculus. Put plainly: Antiinflammatory activity in Swiss Albino mouse assessed as inhibition of carrageenan-induced IL-6 production in serum at 25 mg/kg, po administered 30 mins before carrageenan challenge after 30 mins by ELISA (reference value: 23.8 +/- 2.5 ng/ml). The format is functional.
The target in assay [5] is T1, Prostaglandin G/H synthase 1 (Ovis aries, UniProt P05979).
T1 sequence (P05979 whole entry): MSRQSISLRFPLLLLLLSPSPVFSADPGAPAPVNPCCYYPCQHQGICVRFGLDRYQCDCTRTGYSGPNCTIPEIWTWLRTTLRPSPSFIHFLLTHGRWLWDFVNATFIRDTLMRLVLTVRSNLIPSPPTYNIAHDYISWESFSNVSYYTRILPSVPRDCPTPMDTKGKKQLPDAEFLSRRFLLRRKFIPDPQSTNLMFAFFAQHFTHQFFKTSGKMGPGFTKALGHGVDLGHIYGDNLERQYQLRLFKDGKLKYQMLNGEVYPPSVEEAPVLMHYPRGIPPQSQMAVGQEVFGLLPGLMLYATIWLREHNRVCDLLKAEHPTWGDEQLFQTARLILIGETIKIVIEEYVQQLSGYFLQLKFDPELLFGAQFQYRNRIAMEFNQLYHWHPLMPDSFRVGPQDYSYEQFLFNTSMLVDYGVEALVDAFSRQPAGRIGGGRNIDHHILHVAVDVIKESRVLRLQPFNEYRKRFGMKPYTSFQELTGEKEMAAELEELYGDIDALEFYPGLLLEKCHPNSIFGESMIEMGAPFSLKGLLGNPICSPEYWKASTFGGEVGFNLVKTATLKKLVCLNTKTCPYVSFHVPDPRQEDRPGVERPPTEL
As to the kind of experiment: Inhibition of ovine COX1 using arachidonic acid as substrate assessed as conversion of PGH2 to PGF2alpha after 10 mins by EIA. The method in brief: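 Ovine COX-1 EIA kit: enzyme with heme and DMSO-dissolved sample in 0.1 M Tris-HCl pH 8, 5 mM EDTA, 2 mM phenol, preincubated 10 min at 37 °C; arachidonic acid added (final 100 µM), stopped after 2 min with HCl, SnCl2 reduction 5 min RT; PGF2α by EIA (18 h RT, Ellman's, 410 nm). IC50 versus untreated control incubations.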

Regarding `O=C1CC(Nc2ccccc2Nc2ccc(Cl)nn2)=NN1`, the Activity with Mus musculus [1] was 11.2%; in the assay with Mus musculus [2], 13.2 ng/mL; with Mus musculus [3] it was 33.4%; in the assay on Mus musculus [4], 21.4 ng/mL.

Take `CCOc1ccc(Nc2ccccc2NC2=NNC(=O)C2)nn1`: the Activity worked out at 10.2% with Mus musculus [1], 12.4 ng/mL with Mus musculus [2], 18.2% in the assay with Mus musculus [3] and 22.4 ng/mL in the assay with Mus musculus [4].

As to `CN1CCN(c2ccc(Nc3ccccc3NC3=NNC(=O)C3)nn2)CC1`, the Activity is 35.3% with Mus musculus [1], 9.34 ng/mL in the assay with Mus musculus [2], 41.2% in the assay with Mus musculus [3] and 19.5 ng/mL with Mus musculus [4].

On to `O=C1CC(Nc2ccccc2Nc2ccc(N3CCCCC3)nn2)=NN1`, for which the Activity in the assay on Mus musculus [1] worked out at 59.4%; in the assay on Mus musculus [2] it was 7.5 ng/mL; in the assay with Mus musculus [3], 55.6%; with Mus musculus [4], 16.5 ng/mL. In assay [5], the IC50 came out at 3.15 µM.

Regarding `O=C1CC(Nc2ccccc2Nc2ccc(N3CCOCC3)nn2)=NN1`, the Activity amounted to 62.3% in the assay with Mus musculus [1], 7.2 ng/mL in the assay with Mus musculus [2], 63.7% with Mus musculus [3] and 11.8 ng/mL with Mus musculus [4]. In addition, the IC50 in assay [5] is 2.86 µM.

`O=C1CC(Nc2ccccc2Nc2ccc(Nc3ccccc3Cl)nn2)=NN1`: the Activity in the assay on Mus musculus [1] turned out to be 54.3%; in the assay with Mus musculus [2], 6.4 ng/mL; in the assay with Mus musculus [3] it was 57.2%; with Mus musculus [4], 10.65 ng/mL. Moreover, the IC50 in assay [5] was found to be 4.02 µM.

`O=C1CC(Nc2ccccc2Nc2ccc(Nc3ccc(Cl)cc3)nn2)=NN1`: the Activity was determined as 35.4% in the assay on Mus musculus [1], 7.12 ng/mL with Mus musculus [2], 68.3% in the assay with Mus musculus [3] and 9.76 ng/mL in the assay on Mus musculus [4]. Also, the IC50 in assay [5] came out at 4.46 µM.

For the molecule `O=C1CC(Nc2ccccc2Nc2ccc(Nc3ccccc3F)nn2)=NN1`, the Activity in the assay on Mus musculus [1] is 11.2%; in the assay with Mus musculus [2], 11.2 ng/mL; in the assay with Mus musculus [3], 36.1%; in the assay with Mus musculus [4] it was 17.3 ng/mL.

For the molecule `O=C1CC(Nc2ccccc2Nc2ccc(Nc3cccc([N+](=O)[O-])c3)nn2)=NN1`, the Activity is 5.4% in the assay on Mus musculus [1], 13.5 ng/mL in the assay on Mus musculus [2], 13.2% in the assay on Mus musculus [3] and 18.3 ng/mL in the assay on Mus musculus [4].

`NS(=O)(=O)c1ccc(Nc2ccc(Nc3ccccc3NC3=NNC(=O)C3)nn2)cc1`: the Activity worked out at 15.4% in the assay on Mus musculus [1], 16.7 ng/mL with Mus musculus [2], 11.3% in the assay with Mus musculus [3] and 21.43 ng/mL with Mus musculus [4].

With `NC(=O)c1ccccc1Nc1ccc(Nc2ccccc2NC2=NNC(=O)C2)nn1`, the Activity in the assay with Mus musculus [1] was 18.2%; with Mus musculus [2] it was 12.5 ng/mL; in the assay with Mus musculus [3], 13.2%; with Mus musculus [4] it was 22.3 ng/mL.

Consider `NC(=O)c1ccccc1Oc1ccc(Nc2ccccc2NC2=NNC(=O)C2)nn1`, for which the Activity with Mus musculus [1] turned out to be 9.3%; in the assay with Mus musculus [2], 11.98 ng/mL; in the assay with Mus musculus [3] it was 14.2%; in the assay with Mus musculus [4], 22.6 ng/mL.

Take `O=C([O-])Cc1ccccc1Nc1c(Cl)cccc1Cl.[Na+]` [DICLOFENAC SODIUM]: the Activity is 61.5% with Mus musculus [1], 5.01 ng/mL in the assay with Mus musculus [2], 83.3% in the assay with Mus musculus [3] and 7.6 ng/mL in the assay with Mus musculus [4].
